Laboratory results reported in article PMC11297572 (International Journal of Nanomedicine, 2024).
In brackets after ≈: the same amount, converted by molar mass. Entries after “also recorded” stand apart in the source; their conditions may differ.

Legend:
A549 cells [1] = test: MTT growth inhibition of A549 cells; assay type: cell-based; conditions: Homo sapiens
How it was run: (§1)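 Cells were grown in RPMI 1640 or DMEM with 10% FBS and 100 U/mL penicillin-streptomycin at 37 °C, 5% CO2. Log-phase cells were seeded at 3–5×10³ per well and cultured 24 h before graded drug concentrations were added. After 24 or 48 h exposure, MTT (5 mg/mL solution) was added for 3–4 h. Medium was removed, formazan dissolved in DMSO with 10 min shaking, and OD read at 490 nm. Growth inhibition rate was calculated from OD. Data are mean ± SD of triplicates.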

Ki67 = test: Immunohistochemistry of Ki67 in tumor tissues; assay type: in vivo, nude mice; conditions: tumor tissue after 21 days
How it was run: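 Tumors were taken at the end of the 21-day study and fixed in 4% paraformaldehyde for 24 h. They were dehydrated in absolute alcohol, paraffin-embedded and sectioned. Antigen retrieval was 5 min at high temperature in 0.01 M citrate buffer, pH 6.0. Primary antibody (1:200) was applied overnight at 4 °C, then secondary antibody for 30 min at 37 °C. Sections were developed with DAB, counterstained with hematoxylin and imaged. Scoring was blind.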

[2] = tested on: heart, liver, kidney and lung tissues; test: HE staining of organs; assay type: in vivo; conditions: lung of nude mice after administration
[3] = tested on: A549 subcutaneous transplanted tumor; test: In vivo antitumor efficacy in tumor-bearing nude mice; conditions: 21 days of administration
How it was run: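 The xenograft model used A549 cells. Treatment ran for 21 days with body weight tracked against the start of dosing; n = 5 per group. At the end, surviving mice were killed and tumors were excised and weighed to calculate tumor inhibition rate.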

H460 cells = test: MTT growth inhibition of H460 cells; assay type: cell-based; conditions: Homo sapiens
How it was run: as §1

A549 cells [4] = test: Apoptosis of A549 cells; assay type: cell-based, human; conditions: 24 h
[5] = tested on: A549 subcutaneous transplanted tumor; test: HE staining of tumor tissues; assay type: in vivo, nude mice; conditions: tumor tissue after 21 days
How it was run: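 Subcutaneous tumors were excised after 21 days of treatment once the surviving mice were killed. Tissue was washed twice in 0.9% saline, fixed in 4% paraformaldehyde, dehydrated, paraffin-embedded and sectioned. Sections were stained with hematoxylin and eosin and assessed for pathology. All procedures were done blind.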

IC50 (A549 cells [1]; A549, 24 h): 45.9 µg/mL (≈ 53.7 µM)
IC50 (A549 cells [1]; A549, 48 h): 31.7 µg/mL (≈ 37.1 µM)
IC50 (H460 cells; NCI-H460, 24 h): 49.3 µg/mL (≈ 57.7 µM)
IC50 (H460 cells; NCI-H460, 48 h): 39.4 µg/mL (≈ 46.1 µM)
SMILES: CC(=O)O[C@H]1C(=O)[C@@]2(C)[C@H]([C@H](OC(=O)c3ccccc3)[C@]3(O)C[C@H](OC(=O)[C@H](O)[C@@H](NC(=O)c4ccccc4)c4ccccc4)C(C)=C1C3(C)C)[C@]1(OC(C)=O)CO[C@@H]1C[C@@H]2O [PTX, paclitaxel]
expression of Ki67 in tumor tissues (Ki67): 45.88%
pathological changes in organs (HE staining) [2]: pathological changes and tumor cell infiltration; also recorded: different degrees of pathological changes and necrosis in their hearts and livers
body weight change ([3]; nude mice): gradual
tumor inhibition rate ([3]; tumor-bearing nude mice): 29.95%
apoptosis rate (A549 cells [4]; A549, 5 μg/mL): 3.57%
apoptosis rate (A549 cells [4]; A549, 10 μg/mL): 7.34%
apoptosis rate (A549 cells [4]; A549, 20 μg/mL): 16.6%
necrosis of tumor tissue (necrotic area) [5]: approximately 20%
